HMGR II inh: inhibitors of class II HMG-CoA reductase from Enterococcus faecalis | purified E. faecalis HMGR, NADPH absorbance 340 nm kinetic | inhibition, % at 10 µM | actives 0.41% (n = 190,000);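 active = inhibition above a set limit, the median over all tested compounds plus 3 SD, cut at about 9.5% in these data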;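 note: enzyme runs in reverse so mevalonate oxidation gives rising NADPH absorbance; 0% = complete reaction with DMSO and 100% = background rate lacking mevalonate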
b-catenin transl: modulators of beta-catenin nuclear translocation. HeLa beta-catenin nuclear translocation, immunofluorescence imaging. nuclear translocation activity, % at 5 µM. actives 0.3% (n = 190,000). AID 1665;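 active = nuclear translocation activity above 50% at 5 µM, with a well cell count of 50 or more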;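 note: per-cell ratio of nuclear to cytoplasmic median beta-catenin stain intensity; plate controls were DMSO negative control for no effect and GSK-3 inhibitor IX positive control for full effect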
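Signal – beta-catenin immunofluorescence imaging with DAPI · Test system – human HeLa cell line · Dosing – 5 µM primary single dose, 0.1% DMSO, 0.02–20 µM confirmation series · Measure – % activation, nuclear-to-cytoplasmic median beta-catenin signal ratio per cell · Incubation – 24 h compound exposure at 37°C, 5% CO2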
RAM network inh: yeast RAM network inhibition; S. cerevisiae dse1pr::URA3 reporter, 5-FOA growth OD615, 2 d; analog-sensitive cbk1-as2 kinase mutant strain; inhibition, % at 50 µM; actives 1.8% (n = 190,000); AID 868;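 active = inhibition above a set limit, 3 SD over mean compound inhibition, cut at about 8.4% in these data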;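 note: 0% = DMSO-only wells with no growth and 100% = 10 µM 1-NA-PP1 full growth; inhibition rescues growth on 5-FOA so higher OD means more RAM inhibition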
BB579 growth dn: yeast BB579 growth reduction in restrictive medium. S. cerevisiae BB579 growth, OD615, 48 h. inhibition, % at 10 µM. actives 0.51% (n = 140,000). AID 804;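 active = inhibition above a set limit, 3 SD over the mean compound inhibition, cut at about 44% in these data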
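System: Saccharomyces cerevisiae DeaD strain BB579, replicative lifespan model yeast. Buffer or medium: restrictive glucose-based CSMM-D medium. Doses: one dose, 10 µM compound with 0.25% DMSO. Timing: 4 h preincubation and 48 h exposure at 30 °C. Detection: turbidity as optical density at 615 nm. Benchmarks: amphotericin B 10 µg/mL, positive.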
MT stabilize HCS: stabilizes microtubules in HeLa cells; HeLa tubulin immunostaining HCS, 24 h; share of cells brighter than vehicle mean+2SD; % tubulin-high responders, % at 10 µM; actives 0.83% (n = 200,000); AID 2205;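 active = plate Z-score above 3 for both tubulin-high and condensed-nucleus cell shares, with cell loss under 80%, at 10 µM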;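 note: anti alpha tubulin signal scored within the nucleus-defined area of each cell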
Yeast life ext: extends the lifespan of yeast | S. cerevisiae growth with nicotinamide, OD615; deaD strain in restrictive glucose medium | inhibition of the nicotinamide effect, % at 10 µM | actives 0.68% (n = 130,000) | AID 775;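 active = inhibition above a set limit, placed 3 SD over the median of all compounds, cut at about 26% in these data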;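 note: 0% = nicotinamide-treated wells and 100% = cells grown without nicotinamide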
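Assay system: engineered S. cerevisiae DeaD replicative-lifespan strain, galactose-grown log-phase cells; Buffer or medium: CSMM-D glucose medium, restrictive; Probe or stimulus: nicotinamide 1.5 mM; Compound: single dose 10 µM compound, 0.25% DMSO; Schedule: 4 h preincubation then 48 h treatment at 30 °C; Technique: OD615 measurement.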
RAM 5-FOA: RAM network inhibition, efflux-deficient strain; max inhibition, %; S. cerevisiae efflux-deficient reporter strain, 5-FOA growth OD615, 2 days; shares compounds with RAM network inh; AID 1305; 1,200 tested, under 10 active; call rule not given here;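 note: plate controls were vehicle for no effect and reference inhibitor for full effect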
An asterisk follows results filed as active; . = no result shown. This is a sample that favours compounds with a hit; in the whole collection about 3.5% have one here.

SMILES	HMGR II inh	b-catenin transl	RAM network inh	BB579 growth dn	MT stabilize HCS	Yeast life ext	RAM 5-FOA
CC(=O)c1sccc1NC(=O)CC(C)(C)CC(=O)O	.	0	.	.	.	.	.
CC(C)OCCCNC(=O)C(NS(=O)(=O)c1ccc2c(c1)c(=O)n(C)c(=O)n2C)c1ccccc1 (stereo not drawn)	-2	-5	13*	.	5	.	3
O=C(Nc1ccccc1)c1cc(N2CCOCC2)nc2ccccc12	2	0	2	-11	2	1	.
C=CCn1c(COc2ccc3c(c2)CCCC3)nnc1SCC(=O)Nc1cccc(SC)c1	1	1	15*	-17	3	-9	4
COc1ccc(C(=O)/C=C/c2ccc(N3CCCCC3)c([N+](=O)[O-])c2)c(OC)c1	-15	0	17*	-42	5	4	4
COc1cccc(NC(=O)CSc2nnc(COc3ccc4c(c3)CCCC4)o2)c1	-1	-5	12*	-19	3	.	2
Cc1ccc(C)c(C(=O)COC(=O)CCCC(=O)Nc2cc(C(F)(F)F)ccc2Cl)c1	-1	1	18*	-13	1	1	2
CC(=O)Nc1ccc(-c2cc(-c3ccc(NC(C)=O)cc3)nc(-c3ccc(NC(C)=O)cc3)n2)cc1	-3	-2	12*	-63	5	8	5
CCOc1ccc2nc(SCCNS(=O)(=O)c3ccccc3)sc2c1	1	1	12*	-42	2	4	2
O=C(CCc1nnc(CCCCc2ccccc2)o1)NCc1cc(F)ccc1F	-2	3	11*	.	2	.	.
Cc1[nH]oc(=O)c1N=Nc1ccccc1	-3	-4	-1	22	1	32*	.
O=C(C1Cc2ccccc2CN1C(=O)c1ccccc1)N1CCN(c2ccccc2)CC1 (stereo not drawn)	.	1	.	.	.	.	.
O=C(CCCSc1nnc(SCCCC(=O)c2ccc(F)cc2)s1)c1ccc(F)cc1	-5	0	14*	-27	3	-5	4
CN(C)c1ccc(P(=O)(OCc2ccccc2)C(O)c2ccccc2)cc1 (stereo not drawn)	.	-1	.	.	.	.	.
Cc1cccc2c1N(C(=O)CN1C(=O)c3ccccc3C1=O)C(C)(C)c1ssc(=S)c1-2	-3	0	7	-16	4	5	.
Cc1ccc(F)cc1NC(=O)N1c2ccccc2NC(=O)CC1C (stereo not drawn)	.	-1	.	.	.	.	.
CCOC(=O)C1=C(N)OC2=C(C(=O)CC(C)(C)C2)C1c1ccc(C)s1 (stereo not drawn)	4	-2	17*	.	2	.	2
Cn1cc(CN2CCC(CO)(CCCc3ccccc3)CC2)c(-c2ccccc2)n1	.	0	.	.	.	.	.
CCC(CC)COC(=O)C(C#N)c1nc2ccccc2nc1N1CCOCC1 (stereo not drawn)	-1	0	16*	-14	5	-2	4
Cc1ccc(SCC(=O)N2c3ccccc3Sc3ccccc32)cc1	-3	-2	14*	-31	2	-18	2
CCOc1ccc(-c2nc(CCl)cs2)cc1OC	1	-1	2	.	8	.	.
CC(C)CCNC(=O)NC(=O)CSc1ncccn1	-6	-4	2	.	3	.	.
NS(=O)(=O)c1cccc(NC(=O)COC(=O)Cc2ccc(S(=O)(=O)N3CCCCC3)s2)c1	-1	-2	8	.	2	.	.
CSc1ccc(Cl)c(C(=O)NCCOc2cc(C(C)C)ccc2C)c1	2	-1	14*	-16	1	-1	6
CCN1/C(=C/C=C/C=C/c2sc3ccccc3[n+]2CC)Sc2ccccc21	-3	.	22*	84*	95	14	9
SMILES	HMGR II inh	b-catenin transl	RAM network inh	BB579 growth dn	MT stabilize HCS	Yeast life ext	RAM 5-FOA
Nc1ccc(NC(=O)NC2CCCCC2)cc1[N+](=O)[O-]	0	-2	1	.	2	.	.
CCN(CC)S(=O)(=O)c1cc(NS(=O)(=O)c2c(Cl)cccc2Cl)ccc1C	-2	0	14*	-52	2	28*	2
CCCC(=O)N1N=C(c2ccccc2)CC1c1cn(C)c2ccccc12 (stereo not drawn)	-1	6	4	-42	1	11	.
Nc1nc(-c2ccccc2)c(N=Nc2cccnc2)s1	3	10	13*	.	3	.	2
Cc1cccc(C(=O)Nc2cccc(OC(=O)c3cccc(C)c3)c2)c1	-9	-1	14*	-22	1	-12	5
O=C(OCc1ccccc1)C1=[N+]([O-])OC(C(=O)OCc2ccccc2)C1c1c[nH]c2ccccc12 (stereo not drawn)	2	.	12*	-92	4	-8	4
COc1ccc(-n2c(SCC(=O)Nc3sc4c(c3C#N)CCCC4)nnc2-c2ccccc2OC)cc1	0	-3	7	-22	3	.	.
Cc1ccc2[nH]c(=O)c(CN(CC3COCCO3)C(=O)Nc3ccccc3F)cc2c1 (stereo not drawn)	-4	2	-1	.	5	.	.
COc1ccccc1NC(=O)c1ccc(NC(=O)COC(=O)CCC2CCCC2)cc1	-3	-2	14*	-32	4	-3	3
COCCN(Cc1nc(C2(c3ccc(C)cc3)CCCC2)no1)C(C)C	-5	-1	-1	.	3	.	.
CCOC(=O)c1cc(C)sc1NC(=O)C(c1ccccc1)c1ccccc1	-2	0	16*	-28	4	15	5
C=CCN(C(=O)CSc1nc2c(sc3ccccc32)c(=O)n1CCN(CC)CC)c1ccccc1	-6	-1	0	.	2	.	.
CCc1cc(=O)oc2cc3occ(C)c3cc12	1	2	3	-7	3	-4	.
Cc1ccc(N=Nc2c(N)n(-c3ccccc3)[nH]c2=O)cc1	1	.	4	-14	2	-13	.
Cc1ccccc1Cn1ccc(=NCc2ccccc2)cc1	0	0	1	-17	3	7	.
COCCN1C(=O)CS/C1=C(/C#N)C(=O)NCc1ccco1	-1	1	0	.	4	.	.
CCOc1ccc(NC(=O)CSc2nnc(-c3ccccc3Cl)n2Cc2ccco2)cc1	-4	-3	15*	-48	5	-25	2
COc1ccc(/C=N/NC(=O)CCn2cnc3ccccc32)cc1	.	-1	.	.	.	.	.
COc1cccc(-c2csc3nnc(SCC(=O)NCc4cccs4)n23)c1	-4	0	17*	-24	2	6	2
